Active and inactive are the calls of the source. The calls are words filed in the database; no cut-off is given here.
Columns and labels:
A549 = assay: Antiproliferative activity against human A549 cells assessed as reduction in viability after 72 hrs by SRB assay; format: functional, cell-based; conditions: A549, 72 h
In short: (§1)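 Cells seeded and dosed in triplicate for 72 h. Suspension lines (HL-60, K-562, K562/ADR, HL-60/MX2) were read by MTT: 5 mg/mL MTT stock added, 4 h at 37 °C, formazan dissolved in 10% SDS/5% isobutanol/10 mM HCl, A570. Adherent lines were read by SRB: fixed with cold 10% TCA, stained with 0.4% SRB in 1% acetic acid, A540. IC50 from four-parameter logistic fit; mean of ≥3 independent experiments.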

Bel-7402 [1] = assay: Antiproliferative activity against human Bel7402 cells assessed as reduction in viability after 72 hrs by SRB assay; format: functional, cell-based; conditions: Bel-7402, 72 h; in short: as §1
[2] = Selectivity ratio of IC50 for human MRC9 cells to IC50 for human A549 cells
In short: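 SRB assay: A549 (F-12, 10% FBS) and MRC-5/MRC-9 (EMEM, 10% FBS) treated in triplicate 72 h, fixed with ice-cold 10% TCA, stained with 0.4% SRB in 1% acetic acid, absorbance 540 nm; IC₅₀ by four-parameter logistic fit, mean of ≥3 independent experiments.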

U-118-MG = assay: Antiproliferative activity against human U118MG cells after 72 hrs by SRB assay; format: functional, cell-based; conditions: pooled result: one value given for 25 cell lines, strains, targets or settings
In short: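 Adherent cells seeded in 96-well plates and exposed in triplicate to compound for 72 h at 37 °C, humidified. Fixed with 10% ice-cold trichloroacetic acid, stained with 0.4% sulforhodamine B in 1% acetic acid, and absorbance read at 540 nm. IC50 fitted by four-parameter logistic; mean of at least three independent experiments.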

HL-60 = assay: Antiproliferative activity against human HL60 cells after 72 hrs by MTT assay; format: functional, cell-based; conditions: HL-60, 72 h; in short: as §1
K562 [3] = assay: Antiproliferative activity against human K562 cells after 72 hrs by MTT assay; format: functional, cell-based; conditions: K562, 72 h; in short: as §1
KB = assay: Antiproliferative activity against human KB cells after 72 hrs by SRB assay; format: functional, cell-based; in short: as §1
Bel-7402 [4] = assay: Inhibition of DNA synthesis in human Bel7402 cells assessed as reduction in BrdU incorporation preincubated for 1 hr followed by BrdU addition for 30 mins by FITC/propidium iodide staining based flow cytometry; format: functional, cell-based
In short: (§2)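 BEL-7402 cells (3 × 10⁵ per well) exposed to compounds 1 h, then labeled with 10 μM BrdU for 30 min; trypsinized, fixed in 70% ethanol at −20 °C ≥1 h, 2 N HCl 20 min, neutralized with 0.1 M borate, stained with anti-BrdU-FITC plus PI 30 min; BrdU-positive cells quantified by flow cytometry; three independent experiments, mean + SD.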

Bel-7402 [5] = assay: Inhibition of DNA synthesis in human Bel7402 cells assessed as BrdU incorporation at 0.1 uM preincubated for 1 hr followed by BrdU addition for 30 mins by FITC/propidium iodide staining based flow cytometry (reference value: 35.5%); format: functional; parameters: scale not given: the % may be the effect or the level left; in short: as §2
Bel-7402 [6] = assay: Inhibition of DNA synthesis in human Bel7402 cells assessed as BrdU incorporation at 1 nM preincubated for 1 hr followed by BrdU addition for 30 mins by FITC/propidium iodide staining based flow cytometry (reference value: 35.5%); format: functional; parameters: scale not given: the % may be the effect or the level left; in short: as §2
Bel-7402 [7] = assay: Induction of apoptosis in human Bel7402 cells assessed as viable cells at 0.1 uM after 72 hrs by Annexin V/propidium iodide staining based flow cytometric analysis (reference value: 92.4%); format: functional; conditions: Bel-7402, 72 h, read-out: Activity
Bel-7402 [8] = assay: Induction of apoptosis in human Bel7402 cells assessed as early apoptotic cells at 0.1 uM after 72 hrs by Annexin V/propidium iodide staining based flow cytometric analysis (reference value: 3.66%); format: functional
In short: (§3)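 BEL-7402 cells (3 × 10⁵ per well, 6-well plates) exposed for 72 h. Harvested, PBS-washed, resuspended in cold binding buffer with annexin V–FITC and PI, and stained 15 min in the dark at room temperature. Early apoptotic, late apoptotic and necrotic fractions quantified by flow cytometry.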

Bel-7402 [9] = assay: Induction of apoptosis in human Bel7402 cells assessed as late apoptotic cells at 0.1 uM after 72 hrs by Annexin V/propidium iodide staining based flow cytometric analysis (reference value: 3.6%); format: functional; in short: as §3
Bel-7402 [10] = assay: Induction of apoptosis in human Bel7402 cells assessed as necrotic cells at 0.1 uM after 72 hrs by Annexin V/propidium iodide staining based flow cytometric analysis (reference value: 0.38%); format: functional; in short: as §3
K562/Adr [11] = assay: Antiproliferative activity against human K562/ADR cells after 72 hrs by MTT assay; format: functional, cell-based; in short: as §1
[12] = Resistance factor, ratio of IC50 for human K562/ADR cells to IC50 for human K562 cells; format: functional
In short: (§4)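 72 h treatment in triplicate; suspended lines (HL-60, K-562, K562/ADR, HL-60/MX2) read by MTT (4 h, SDS/isobutanol/HCl solubilization, 570 nm); adherent KB and KB/VCR (MEM, 10% FBS) by SRB after TCA fixation (540 nm); IC₅₀ by four-parameter logistic fit, mean of ≥3 independent experiments.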

HL60/MX2 = assay: Antiproliferative activity against human HL60/MX2 cells after 72 hrs by MTT assay; format: functional, cell-based; conditions: HL60/MX2, 72 h; in short: as §1
[13] = Resistance factor, ratio of IC50 for human HL60/MX2 cells to IC50 for human HL60 cells; format: functional; in short: as §4
[14] = Antiproliferative activity against human KB/VCR cells after 72 hrs by SRB assay; format: functional, cell-based; in short: as §1
[15] = Resistance factor, ratio of IC50 for human KB/VCR cells to IC50 for human KB cells; format: functional; in short: as §4
K562 [16] = assay: Cell cycle arrest in human K562 cells assessed as delay in progression of S-phase to G2-phase at 1 to 10 nM pre-treated with aphidicolin for 16 hrs followed by compound addition measured up to 24 hrs by propidium iodide staining-based flow cytometric method; format: functional
Bel-7402 [17] = assay: Inhibition of colony formation in human Bel7402 cells at 0.01 to 10 uM after 24 hrs by SRB staining-based plate colony formation assay; format: functional, cell-based
In short: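 BEL-7402 cells seeded at 200 per well, treated in triplicate 24 h, washed twice with PBS, then grown 12 days in fresh medium; colonies stained with SRB and those ≥1 mm diameter counted; three independent experiments, mean ± SD.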

Bel-7402 [18] = assay: Induction of DNA damage in human Bel7402 cells assessed as increase in CHK1 phosphorylation at Ser345 residue at 0.1 to 10 uM after 1 hr by Western blot analysis; format: functional, cell-based
In short: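 BEL-7402 cells (1.5 × 10⁵ per well, 12-well plates) exposed to compounds for 1 h. Phospho-Chk1 Ser345, phospho-Chk2 Thr68 and γH2AX detected by Western blot. Camptothecin at 1 μM served as the DNA-damage reference.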

Bel-7402 [19] = assay: Induction of apoptosis in human Bel7402 cells assessed as viable cells at 10 uM after 72 hrs by Annexin V/propidium iodide staining based flow cytometric analysis (reference value: 92.4%); format: functional; conditions: Bel-7402, 72 h, read-out: Activity
K562/Adr [20] = assay: Effect on P-gp expression in human K562/ADR cells up to 10 uM after 24 hrs by Western blot analysis; format: functional, cell-based

| Compound | IC50 (A549) | IC50 (Bel-7402 [1]) | IC50 (U-118-MG) | IC50 (HL-60) | IC50 (K562 [3]) | IC50 (KB) | inhibition (Bel-7402 [4]) | Activity (Bel-7402 [5]) | viability at 0.1 µM (Bel-7402 [7]) | Activity (Bel-7402 [8]) | Activity (Bel-7402 [9]) | Activity (Bel-7402 [10]) | IC50 (K562/Adr [11]) | Ratio IC50 [12] | IC50 (HL60/MX2) | Ratio IC50 [13] | IC50 [14] | Ratio IC50 [15] | further results |
| --- | --- | --- | --- | --- | --- | --- | --- | --- | --- | --- | --- | --- | --- | --- | --- | --- | --- | --- | --- |
| COc1cc2c3c(c4ccc(O)cc4c2cc1OC)CN1CCCC[C@@H]1C3 | 0.0007 µM | 0.0017 µM | 0.0021 µM | 0.0018 µM | 0.0022 µM | 0.0012 µM | Dose-dependent effect | 4.83% | 72.4% | 5.16% | 19.8% | 2.57% | 0.0026 µM | 1.2 | 0.0017 µM | 0.9 | 0.001 µM | 0.8 | Ratio IC50 [2]: 3 - 4; Activity (Bel-7402 [6]): 28.6%; Activity (K562 [16]): Active |
| COc1cc2c3c(c4cc(OC)c(OC)cc4c2cc1OC)[C@H](O)[C@@H]1CCCN1C3 | 0.283 µM | 0.11 µM | 0.167 µM | 0.213 µM | 0.0984 µM | 0.0582 µM | Dose-dependent effect | 32.5% | 94.6% | 2.86% | 2.22% | 0.37% | 0.138 µM | 1.4 | 0.278 µM | 1.3 | 0.0652 µM | 1.1 | inhibition (Bel-7402 [17]): Active; Activity (Bel-7402 [18]): inactive; viability at 10 µM (Bel-7402 [19]): 85.1%; Activity (K562/Adr [20]): inactive |
